Data: ChEMBL document CHEMBL1133511, “Contribution of the adenine base to the activity of adenophostin A investigated using a base replacement strategy” (J Med Chem, 2000)

Columns and labels:
[1] = Tested for equilibrium competition binding to InsP3 receptor in hepatic membranes using 1.3-1.8 nM [3H]Ins(1,4,5)P3 as the radioligand.; assay type: functional, cell membranes, Rattus norvegicus, Liver, Membrane
How it was run: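 Rat liver membranes (perfused, homogenized, Percoll-purified), 0.1 mg protein/tube in 50 mM Tris, 1 mM EDTA, pH 8.3, incubated 5 min at 4 °C with [3H]Ins(1,4,5)P3 plus competing ligand; bound separated by centrifugation (20000g, 5 min), counted by scintillation. Kd and Hill coefficient from equilibrium competition; means ± SEM of 4 independent experiments.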

Rattus norvegicus [2] = organism: Rattus norvegicus; assay: Tested for concentration of ligand causing half maximal response of Calcium ion release from permeabilised hepatocytes; assay type: functional; details: Hepatocyte
How it was run: (§1)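 Permeabilized rat hepatocytes loaded to steady state with 45Ca2+ (5 min, 37 °C) in cytosol-like medium (140 mM KCl, 20 mM NaCl, 2 mM MgCl2, 1 mM EGTA, 300 µM CaCl2, 20 mM Pipes, pH 7.0) with 1.5 mM ATP, creatine phosphate/kinase, 10 µM FCCP; 1.25 µM thapsigargin added, 30 s later agonist for 60 s; store 45Ca2+ by rapid filtration. Four-parameter logistic fit; means ± SEM, 6-15 experiments.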

Rattus norvegicus [3] = organism: Rattus norvegicus; assay: Tested for percentage of intracellular calcium ion stores released in rat hepatocytes; assay type: functional, Hepatocyte; how it was run: as §1

SMILES	Ki [1]	EC50 (Rattus norvegicus [2])	Max response (Rattus norvegicus [3])
Nc1ncnc2c1ncn2[C@@H]1O[C@H](CO)[C@@H](O[C@H]2O[C@@H](CO)[C@@H](OP(=O)(O)O)[C@H](OP(=O)(O)O)[C@@H]2O)[C@H]1OP(=O)(O)O	0.45 nM	14 nM	51%
O=P(O)(O)O[C@@H]1[C@H](O)[C@@H](O)[C@@H](OP(=O)(O)O)[C@H](OP(=O)(O)O)[C@@H]1O	2.72 nM	119 nM	55%
O=P(O)(O)O[C@@H]1[C@H](O)[C@@H](O[C@H]2[C@@H](OP(=O)(O)O)[C@H](n3cnc4cncnc43)O[C@@H]2CO)O[C@@H](CO)[C@H]1OP(=O)(O)O [PURINOPHOSTIN]	0.8 nM	18 nM	52%
O=P(O)(O)O[C@@H]1[C@H](O)[C@@H](O[C@H]2[C@@H](OP(=O)(O)O)[C@H](n3ccnc3)O[C@@H]2CO)O[C@@H](CO)[C@H]1OP(=O)(O)O	2.19 nM	108 nM	57%
